For data set [1], the system named is hepatitis B virus (HBV). The following applies: HepAD38 cells, 1–10 μM; cited from earlier work.
Data set [2] concerns hepatitis B virus (HBV). The data set can be described thus: Reduction of intracellular HBV rcDNA in HepAD38 cells. It is filed as cell-based. The following applies: qPCR, relative to 0.5% DMSO vehicle.
Data set [3] concerns hepatitis B virus (HBV). The data set can be described thus: Inhibition of HBsAg secretion in HBV-replicating HepAD38 cells. Type of data set: cell-based. The following applies: for Inhibition of HBsAg secretion (in words): 5 μM, relative to vehicle 0.5% DMSO. In outline: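 HepAD38 cells carry an integrated HBV genome under a tetracycline-regulated promoter, […]. Cells were treated with test compound. HBsAg secreted into the culture supernatant was quantified by ELISA. Selectivity index was taken as CC50/IC50.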

Data set [4] concerns HepAD38 cells. Nature of the data set: Cytotoxicity in HepAD38 cells. Type of data set: cell-based. The following applies: read-out: Cytotoxicity CC50, MTS assay, 0 to 100 μM.
Data set [5] in a line: Cytotoxicity in HepAD38 cells. The following applies: human, Cytotoxicity CC50, HepAD38 cells, MTS assay, 0 to 100 μM. It is filed as cell-based.

Each structure is given as a SMILES string.

On to `C[C@@]1(CO)[C@H](O)CC[C@@]2(C)[C@H]1CC[C@H]1C[C@@H]3C[C@@]12CC[C@]3(O)CO` [aphidicolin], for which, in data set [1], the “Effect on cccDNA levels (in words)” value was “effectively reduces cccDNA levels in a dose-dependent manner”.
For the molecule `CC[C@]12C=CCN3CC[C@]4(C(=C(C(=O)OC)C1)Nc1ccccc14)[C@@H]32` [compound 6, tabersonine], in data set [2], the “rcDNA inhibition [%]: compound (5 μM)” value is listed as “minimal or no effect”. Also, the “Inhibition of HBsAg secretion (in words)” value in data set [3] (HepAD38 cells) is “only modest inhibitory activity”. Moreover, in data set [3] (HepAD38 cells, CC50 (MTS) / HBsAg IC50), the “Selectivity index: CC50/IC50” value came out at 2.86. Moreover, the concentration for half-maximal inhibition (IC50) in data set [3] (Hepatitis B virus, HePAD38, read-out: HBsAg IC50) was 14.6 ± 4.1 µM. The CC50 in data set [4] was 41.8 ± 3.1 µM.
As to `CCOC(=O)C1=C[C@]2(CC)CCCN3CCc4c(n1c1ccccc41)[C@@H]32` [compound 8, vinpocetine], the “rcDNA inhibition [%]: compound (5 μM)” value in data set [2] is reported as “minimal or no effect”. Moreover, the “Inhibition of HBsAg secretion (in words)” value in data set [3] (HepAD38 cells) was “negligible inhibitory effects”. In data set [5], the CC50 at 14 days is above 100 µM.

As usually defined, the IC50 is the concentration needed to halve the response being measured. Usually CC50 stands for the concentration giving 50% cytotoxicity.

The record behind these values is article PMC12560046 (RSC Chemical Biology, 2025).
